Measurements: PMC10073337 (Biochemistry, 2023)
Marks after values point to notes of the source that are not given here.

Key:
[1] = target: T1, HsIYD reconstituted with FMN analogues (Homo sapiens, UniProt Q6PHW0); type: biochemical; conditions: I-Tyr as substrate, HsIYD reconstituted with the cofactor, pH 7.4
T1 sequence (Q6PHW0 with tags, fused parts or gaps): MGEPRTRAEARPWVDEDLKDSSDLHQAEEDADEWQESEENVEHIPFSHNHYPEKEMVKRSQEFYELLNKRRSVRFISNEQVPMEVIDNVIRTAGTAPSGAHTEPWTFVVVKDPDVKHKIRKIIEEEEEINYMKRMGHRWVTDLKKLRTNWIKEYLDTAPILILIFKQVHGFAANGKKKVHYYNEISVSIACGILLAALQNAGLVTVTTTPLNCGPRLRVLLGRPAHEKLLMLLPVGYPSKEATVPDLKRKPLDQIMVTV
In short: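 FMN was stripped from column-bound SUMO–HsIYD with 0.6 to 1.5 M guanidinium HCl, then the gradient was reversed. The protein was loaded with 200 μM flavin analogue for 4 h at 4 °C and washed. It was eluted with 250 mM imidazole, the tag was cleaved, and size exclusion followed. Turnover used 70–80 nM enzyme, 100 mM potassium phosphate pH 7.4, 0.5% dithionite and 25 °C, with HPLC product detection.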

[2] = free in neutral aqueous solution at 25 °C; cited from earlier work
[3] = cited from earlier work
[4] = Estimated phenol pKa and phenolate fraction of substrates; type: physicochemical; conditions: assay conditions of pH 7.4, based on estimated pKa
HhIYD containing FMNox = target: T2, HhIYD containing FMNox (Haliscomenobacter hydrossis, UniProt F4KU78); assay: Binding affinity to HhIYD containing oxidized FMN
T2 sequence (F4KU78 1-222): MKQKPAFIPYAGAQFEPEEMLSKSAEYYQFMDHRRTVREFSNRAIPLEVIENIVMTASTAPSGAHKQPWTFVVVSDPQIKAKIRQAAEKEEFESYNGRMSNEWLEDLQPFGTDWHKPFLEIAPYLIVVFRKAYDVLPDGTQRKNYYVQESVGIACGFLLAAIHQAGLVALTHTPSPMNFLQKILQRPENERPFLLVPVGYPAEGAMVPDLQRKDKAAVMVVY
In short: (§1)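 HsIYD (residues 2–31 removed) was expressed as a SUMO fusion and purified by Ni2+ affinity and size exclusion. HhIYD carried a C-terminal His6 tag and was purified by Ni2+ affinity. Ligand was titrated into 3 μM enzyme in 110 mM potassium phosphate pH 7.4, stirred, at 25 °C. Flavin fluorescence (ex 450, em 516 nm) was read 2 min after each addition. Kd was fitted from fractional remaining fluorescence versus total enzyme and ligand.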

HsIYD containing FMNox = target: T3, HsIYD containing FMNox (Homo sapiens, UniProt Q6PHW0); assay: Binding affinity to HsIYD containing oxidized FMN
T3 sequence (Q6PHW0 with tags, fused parts or gaps): T1 sequence (Q6PHW0 with tags, fused parts or gaps)
In short: as §1

[5] = target: T4, IYD from Haliscomenobacter hydrossis (HhIYD) (Haliscomenobacter hydrossis, UniProt F4KU78); assay: Catalytic deiodination; type: biochemical; conditions: I-Tyr turnover, pL 7.4, 100 mM potassium phosphate
T4 sequence (F4KU78 1-222): T2 sequence (F4KU78 1-222)

[6] = target: T5, Iodotyrosine deiodinase (Human, HsIYD) (Homo sapiens, UniProt Q6PHW0); assay: Catalytic deiodination; type: biochemical; conditions: 100 mM potassium phosphate pH 7.4, 0.5% sodium dithionite
T5 sequence (Q6PHW0 with tags, fused parts or gaps): T1 sequence (Q6PHW0 with tags, fused parts or gaps)

HhIYD = target: T6, HhIYD (Haliscomenobacter hydrossis, UniProt F4KU78); assay: Competitive inhibition of I-Tyr dehalogenation by HhIYD; type: biochemical
T6 sequence (F4KU78 1-222): T2 sequence (F4KU78 1-222)
In short: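 His6-tagged HhIYD (70–80 nM final) was incubated with I-Tyr in 111 mM potassium phosphate pH 7.4 at 25 °C. Dithionite (5% in 5% sodium bicarbonate) was added at one-tenth volume as reductant. Deiodinated product was quantified by reverse-phase C18 HPLC. The test compound was included as a competitive inhibitor, giving Ki against the reduced enzyme.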

| Compound | kcat [1] [s^−1 × 10^−2] | redox potential [2] | Kd (HhIYD containing FMNox) [µM] | Kd (HsIYD containing FMNox) [µM] | further results |
| --- | --- | --- | --- | --- | --- |
| Cc1cc2c(cc1Cl)nc1c(=O)[nH]c(=O)nc-1n2C[C@H](O)[C@H](O)[C@H](O)COP(=O)(O)O [7-Cl-FMN] | 3.3 ± 0.2 | −128^d mV |  |  |  |
| COc1cc2c(cc1C)nc1c(=O)[nH]c(=O)nc-1n2C[C@H](O)[C@H](O)[C@H](O)COP(=O)(O)O [8-MeO-FMN, 8-methoxy-desmethylFMN] | 9.0 ± 0.3 | −260^c mV |  |  |  |
| Cc1cc2nc3c(=O)[nH]c(=O)nc-3n(C[C@H](O)[C@H](O)[C@H](O)COP(=O)(O)O)c2cc1C [FMN, Flavin Mononucleotide] | 5.2 ± 0.2 | −205^d mV |  |  |  |
| N[C@@H](Cc1cc(I)c(O)c(I)c1)C(=O)O [I2-Tyr, diiodotyrosine] |  |  |  |  | pKa of the α-ammonium group [3]: 7.8 |
| N#Cc1cc(C[C@H](N)C(=O)O)cc(I)c1O [I-CN-Tyr, 3-cyano-5-iodotyrosine] |  |  | 7.3 ± 0.4 | 7 ± 0.03 | fraction existing in phenolate form [4]: 98% |
| N[C@@H](Cc1cc(F)c(O)c(I)c1)C(=O)O [I-F-Tyr, 3-fluoro-5-iodotyrosine] |  |  | 6.9 ± 0.3 | 0.9 ± 0.1 |  |
| Cc1cc(C[C@H](N)C(=O)O)cc(I)c1O [I-Me-Tyr, 3-Iodo-5-methyltyrosine] |  |  | 1.7 ± 0.1 | 2.6 ± 0.03 | fraction existing in phenolate form [4]: 3.4% |
| COc1cc(C[C@H](N)C(=O)O)cc(I)c1O [I-MeO-Tyr, 3-iodo-5-methoxytyrosine] |  |  | 4.3 ± 0.4 | 6.3 ± 0.3 |  |
| N[C@@H](Cc1ccc(O)c(I)c1)C(=O)O [I-Tyr, iodotyrosine] |  |  |  |  | Km ([5]; D2O): 12 ± 4 µM; kcat ([5]; D2O): 0.41 ± 0.05 s⁻¹; Km ([5]; H2O, 9% glycerol): 13 ± 4 µM; kcat ([5]; H2O, 9% glycerol): 0.39 ± 0.05 s⁻¹; Km ([5]; H2O): 23 ± 4 µM; kcat ([5]; H2O): 0.64 ± 0.08 s⁻¹; Km [6]: 19 ± 3 µM; kcat [6]: 0.12 ± 0.008 s⁻¹ |
| N[C@@H](Cc1ccc(O)c(F)c1)C(=O)O [fluorotyrosine, 3-fluorotyrosine] |  |  |  |  | Ki (HhIYD): 10.7 ± 0.1 µM |
